The nature of data set [1]: Cytotoxicity against in Balb/c mouse T cells at 10^-5 M after 48 hrs by MTT assay. It is filed as cell-based. The settings on record: t-cell, 10 µM. In a few lines: (§1)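 Spleens taken aseptically from Balb/c mice (18–22 g). Single-cell suspension made in incomplete RPMI, RBCs lysed with Tris-ammonium chloride, cells washed, resuspended in complete RPMI and checked for viability by trypan blue. Cells seeded at 1 × 10⁶ cells/mL. Compounds in DMSO tested at 1×10⁻⁴, 1×10⁻⁵ and 1×10⁻⁶ M, 48 h, 37 °C, 5% CO₂.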
On the technique in general: Formazan colour is commonly taken as a measure of viable cells.

Data set [2] in a line: Immunostimulant activity in Balb/c mouse B cells assessed as inhibition of LPS-induced cell proliferation at 10^-5 M after 48 hrs by MTT assay. It is filed as functional. In a few lines: as §1
Data set [3] is described as follows: Immunostimulant activity in Balb/c mouse B cells assessed as inhibition of LPS-induced cell proliferation at 10^-4 M after 48 hrs by MTT assay. In kind it is functional. In a few lines: as §1
A short description of data set [4]: Cytotoxicity against in Balb/c mouse B cells at 10^-6 M after 48 hrs by MTT assay. In kind it is cell-based. The settings on record: 1 µM. In outline:
as §1

Data set [5] can be described thus: Immunostimulant activity in Balb/c mouse T cells assessed as inhibition of concanavalin A-induced cell proliferation at 10^-6 M after 48 hrs by MTT assay. In kind it is functional. In a few lines:
as §1

Data set [6] in a line: Immunostimulant activity in Balb/c mouse T cells assessed as inhibition of concanavalin A-induced cell proliferation at 10^-5 M after 48 hrs by MTT assay. In kind it is functional. In outline: as §1
The nature of data set [7]: Immunostimulant activity in Balb/c mouse B cells assessed as inhibition of LPS-induced cell proliferation at 10^-6 M after 48 hrs by MTT assay. It is filed as functional. In a few lines:
as §1

Data set [8] can be described thus: Cytotoxicity against in Balb/c mouse B cells at 10^-4 M after 48 hrs by MTT assay. In kind it is cell-based. Conditions: 100 µM. In outline:
as §1

A short description of data set [9]: Immunostimulant activity in Balb/c mouse T cells assessed as inhibition of concanavalin A-induced cell proliferation at 10^-4 M after 48 hrs by MTT assay. It is filed as functional. The settings on record: Mus musculus, Balb/c, T-cell, 48 h. In a few lines: as §1
Data set [10] in a line: Cytotoxicity against in Balb/c mouse T cells at 10^-6 M after 48 hrs by MTT assay. It is filed as cell-based. The settings on record: t-cell, 1 µM. In a few lines: as §1
Data set [11] in a line: Cytotoxicity against in Balb/c mouse T cells at 10^-4 M after 48 hrs by MTT assay. It is filed as cell-based. Conditions: t-cell, 100 µM. In a few lines: as §1
A short description of data set [12]: Cytotoxicity against in Balb/c mouse B cells at 10^-5 M after 48 hrs by MTT assay. It is filed as cell-based. Conditions: 10 µM. In a few lines: as §1
A short description of data set [13]: Immunosuppressive activity in Balb/c mouse B cells assessed as inhibition of LPS-induced cell proliferation at 10^-4 M after 48 hrs by MTT assay. In kind it is functional. In outline:
as §1

A further data set concerns B. As to the kind of experiment: Immunosuppressive activity in Balb/c mouse B cells assessed as inhibition of LPS-induced cell proliferation after 48 hrs by MTT assay. In kind it is functional, cell-based. In a few lines:
as §1

Data set [14] in a line: Immunosuppressive activity in Balb/c mouse B cells assessed as inhibition of LPS-induced cell proliferation at 10^-5 M after 48 hrs by MTT assay. It is filed as functional. In a few lines: as §1
The nature of data set [15]: Immunosuppressive activity in Balb/c mouse B cells assessed as inhibition of LPS-induced cell proliferation at 10^-6 M after 48 hrs by MTT assay. It is filed as functional. In outline:
as §1

A short description of data set [16]: Immunosuppressive activity in Balb/c mouse T cells assessed as inhibition of concanavalin A-induced cell proliferation at 10^-4 M after 48 hrs by MTT assay. It is filed as functional. In outline: as §1
Data set [17] in a line: Immunosuppressive activity in Balb/c mouse T cells assessed as inhibition of concanavalin A-induced cell proliferation at 10^-5 M after 48 hrs by MTT assay. In kind it is functional. In a few lines:
as §1

Data set [18] can be described thus: Immunosuppressive activity in Balb/c mouse T cells assessed as inhibition of concanavalin A-induced cell proliferation at 10^-6 M after 48 hrs by MTT assay. It is filed as functional. The settings on record: Mus musculus, Balb/c, T-cell, 48 h. In a few lines: as §1
A further data set has as its system Plasmodium falciparum. As to the kind of experiment: Antimalarial activity against chloroquine-resistant Plasmodium falciparum Smith. In kind it is functional. The settings on record: read-out: ED50 (the source's name).

Structures are written as SMILES. ≈ marks a conversion by molar mass, not a printed value.

For `COc1c(Br)cc(C)cc1-n1nncc1COc1cc(C)c2c(c1C)[C@@H]1OC(=O)[C@@H](C)[C@@H]1CC2`, the Activity result in data set [1], in data set [4], in data set [8], in data set [10], in [11] and in data set [12] was “Non-toxic” each time. Also, the inhibition at 10 µM in data set [2] was 28.6%; in data set [6] it was 7.14%. In addition, the results for the inhibition at 100 µM in data set [3] and in [9] were 15.7% and 5.71%, respectively. Also, the inhibition at 1 µM came out at 5.71% in [5] and 27.1% in data set [7].
As for `CC(=O)Oc1cc(C)c2c(c1C)[C@@H]1OC(=O)[C@@H](C)[C@@H]1CC2`, the Activity entry in [1], in [4], in [8], in [10], in [11] and in data set [12] was “Non-toxic” each time. Besides, the inhibition at 100 µM was -36.8% in [13] and 47.6% in data set [9]. Besides, the inhibition at 1 µM in data set [5] came to 18.3%; in data set [15], 23.9%. The inhibition at 10 µM in data set [6] was found to be 26.8%; in [14] it was 25.6%. The inhibition entry with B is “Dose-dependent effect”.
As to `Cc1cc(OCc2cnnn2-c2cccc([N+](=O)[O-])c2)c(C)c2c1CC[C@H]1[C@H](C)C(=O)O[C@@H]21`, the Activity result in [1] is listed as “Toxic”; in data set [4], “Non-toxic”; in [8] it was “Toxic”; in data set [10], “Non-toxic”; in [11] it was “Toxic”; in [12], “Toxic”. The values for the inhibition at 10 µM in [2] and in [17] were 0.85% and 93.9%, respectively. Besides, the inhibition at 100 µM in data set [16] amounted to 95.1%; in [3] it was 36.8%. The inhibition at 1 µM in data set [18] worked out at 93.9%; in [15], 24.8%.
For the compound `CC1=CC2C[C@]3(C)CC[C@H]4[C@H](C)C(=O)O[C@@H]4C13OO2` (some centres not stated), in the data set with Plasmodium falciparum, the EC50 stood at 0.729 µg/mL (≈ 2.76 µM).
Consider `Cc1cc(OCc2cnnn2-c2ccc(Br)cc2)c(C)c2c1CC[C@H]1[C@H](C)C(=O)O[C@@H]21`, for which the Activity result in data set [1], in data set [4], in data set [8], in [10], in data set [11] and in data set [12] was “Non-toxic” each time. Moreover, the inhibition at 10 µM in data set [2] is 36.8%; in data set [6], 2.43%. Further, the figures for the inhibition at 100 µM in data set [13] and in data set [9] were 15.4% and 48.8%, respectively. For the same compound, the values for the inhibition at 1 µM in data set [7] and in [18] were 26.5% and 1.21%, respectively.
Turning to `CCCOc1ccc(-n2nncc2COc2cc(C)c3c(c2C)[C@@H]2OC(=O)[C@@H](C)[C@@H]2CC3)cc1Cl`, the Activity entry in [1], in data set [4], in data set [8], in data set [10], in data set [11] and in data set [12] was “Non-toxic” in each case. Also, the figures for the inhibition at 10 µM in data set [2] and in [17] were 12.8% and 27.1%, respectively. Also, the inhibition at 100 µM was 21.4% in [3] and 7.14% in data set [9]. Moreover, the inhibition at 1 µM was 41.4% in data set [7] and 7.14% in data set [18].
`Cc1cc(OCc2cnnn2-c2ccc(F)cc2)c(C)c2c1CC[C@H]1[C@H](C)C(=O)O[C@@H]21`: the Activity result in data set [1], in [4], in data set [8], in [10], in data set [11] and in [12] was “Non-toxic” throughout. Besides, the inhibition at 10 µM in data set [2] amounted to 10%; in [6], 44.3%. The figures for the inhibition at 100 µM in data set [13] and in [9] were 2.85% and 70%, respectively. Moreover, the inhibition at 1 µM came out at 12.8% in data set [5] and 11.4% in data set [7].
Turning to `Cc1cc(OCc2cnnn2-c2ccccc2)c(C)c2c1CC[C@H]1[C@H](C)C(=O)O[C@@H]21`, the Activity entry in data set [1] is given as “Toxic”; in data set [4], “Non-toxic”; in [8] it was “Toxic”; in data set [10] it was “Non-toxic”; in data set [11], “Toxic”; in [12], “Toxic”. Further, the inhibition at 10 µM in [2] amounted to 8.57%. Further, the figures for the inhibition at 100 µM in data set [3] and in data set [9] were 1.42% and 97.1%, respectively. Further, the inhibition at 1 µM in data set [7] is 30%; in data set [18], 21.4%.
Consider `COc1ccc(F)c(-n2nncc2COc2cc(C)c3c(c2C)[C@@H]2OC(=O)[C@@H](C)[C@@H]2CC3)c1Br`, for which the Activity entry in [1], in data set [4], in data set [8], in data set [10], in data set [11] and in data set [12] was “Toxic” throughout. Also, the values for the inhibition at 10 µM in data set [2] and in [17] were 1.42% and 37.1%, respectively. Besides, the values for the inhibition at 100 µM in data set [16] and in data set [13] were 45.7% and 24.3%, respectively. For the same compound, the inhibition at 1 µM amounted to 14.3% in data set [18] and 1.42% in data set [15].

What is called inhibition is the drop in the measured response relative to a control, in per cent.

The values are drawn from ChEMBL document CHEMBL2311361, “Diminutive effect on T and B-cell proliferation of non-cytotoxic α-santonin derived 1,2,3-triazoles: a report” (Eur J Med Chem, 2013).
